The nature of series [1]: Drug uptake in brain of Sprague-Dawley rat model of haloperidol-induced catalepsy at 10 mg/kg, po. The format is ADME, organism-based. The following applies: in vivo, read-out: Drug uptake. In short, it runs like this:
(§1)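 Male Sprague-Dawley rats given haloperidol 0.75 mg/kg i.p., then returned to cages for 60 min. Compound 10 mg/kg was dosed orally 30 min before catalepsy testing. Plasma, brain and CSF were then assayed, and free levels reported.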

The nature of series [2]: Brain to plasma partition coefficient, Kp of the compound in rat administered as iv cassette dose. The format is ADME, organism-based. As to conditions: brain and plasma, read-out: Kp. In short, it runs like this: (§2)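 Cassette dosing in male Sprague-Dawley rats (~300 g, n = 1 per experiment), with carotid artery and jugular vein catheters. Animals acclimated about one week with food and water ad libitum. Plasma (ng/mL) and brain (ng/g) levels were measured and Kp calculated.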

The nature of series [3]: Drug uptake in cerebrospinal fluid of Sprague-Dawley rat model of haloperidol-induced catalepsy at 10 mg/kg, po. In kind it is ADME, organism-based. As to conditions: in vivo, read-out: Drug uptake. Put shortly:
as §1

For the next series, the system named is Rattus norvegicus. Briefly: Reversal of haloperidol-induced catalepsy in Sprague-Dawley rat assessed as decrease in latency to remove forepaws from bar at 10 mg/kg, po administered 30 mins prior to test. In kind it is functional, organism-based. In short, it runs like this:
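Male Sprague-Dawley rats were randomized and given haloperidol 0.75 mg/kg i.p., then 60 min in home cage. Vehicle or compound (10 mg/kg) was given orally 30 min before catalepsy testing, N = 11–12 rats/group. Data analyzed by one-way ANOVA with Dunnett's test versus vehicle + haloperidol.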

In series [4] the target is T1, Metabotropic glutamate receptor 4 (Homo sapiens, UniProt Q14833). Briefly: Positive allosteric modulation of human mGlu4 receptor expressed in CHO cells co-expressing Gqi5 assessed as increase in glutamate-induced calcium mobilization preincubated for 142 secs followed by EC20 glutamate addition and measured after 147 secs by Fluo-4-AM dye based fluorescence assay relative to control. In kind it is functional, cell-based. Put shortly: (§3)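 CHO cells expressing human mGlu4 and Gqi5, plated at 30,000 cells/well and grown overnight at 37 °C, 5% CO2. Cells were loaded with 1 μM Fluo-4 AM for 45 min at 37 °C in HBSS/20 mM HEPES/2.5 mM probenecid. Compounds were run as 10-point, 1:3 dilution series. After 142 s, EC20 glutamate was added; 147 s later, EC80 glutamate. Fluorescence was normalized to the maximal glutamate response. EC50 and %Glu Max were fitted by four-parameter logistic, with maximum normalized to PHCCC.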
T1 sequence (Q14833 whole entry): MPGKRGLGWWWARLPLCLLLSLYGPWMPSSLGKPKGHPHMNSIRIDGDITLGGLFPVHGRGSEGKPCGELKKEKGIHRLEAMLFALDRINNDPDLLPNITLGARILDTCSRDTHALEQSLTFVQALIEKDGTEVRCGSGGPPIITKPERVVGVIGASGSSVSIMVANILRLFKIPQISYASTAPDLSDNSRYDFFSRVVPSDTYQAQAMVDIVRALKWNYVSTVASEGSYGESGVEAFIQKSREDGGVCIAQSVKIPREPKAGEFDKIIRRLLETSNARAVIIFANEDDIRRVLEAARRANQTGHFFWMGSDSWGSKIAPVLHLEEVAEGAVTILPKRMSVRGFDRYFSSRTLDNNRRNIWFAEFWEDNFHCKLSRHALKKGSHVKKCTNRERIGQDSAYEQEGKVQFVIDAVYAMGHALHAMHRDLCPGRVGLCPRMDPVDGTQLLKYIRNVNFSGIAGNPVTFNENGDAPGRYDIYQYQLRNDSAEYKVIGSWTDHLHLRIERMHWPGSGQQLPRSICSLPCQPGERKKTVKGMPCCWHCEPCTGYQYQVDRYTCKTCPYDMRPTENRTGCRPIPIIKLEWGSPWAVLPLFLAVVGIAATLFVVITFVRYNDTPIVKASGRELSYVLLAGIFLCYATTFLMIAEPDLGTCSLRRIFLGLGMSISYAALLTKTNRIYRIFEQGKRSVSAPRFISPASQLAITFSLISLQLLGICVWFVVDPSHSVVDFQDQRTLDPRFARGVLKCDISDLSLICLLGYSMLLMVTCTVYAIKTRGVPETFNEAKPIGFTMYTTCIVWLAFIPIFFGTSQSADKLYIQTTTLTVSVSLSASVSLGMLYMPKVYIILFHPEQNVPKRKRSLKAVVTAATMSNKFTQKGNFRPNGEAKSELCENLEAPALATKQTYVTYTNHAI

Series [5] is described as follows: Intrinsic clearance in rat liver microsomes at 1 uM preincubated for 5 mins followed by NADPH addition measured up to 45 mins by LC-MS/MS analysis. The format is ADME, Microsome. As to conditions: read-out: CLH. In short, it runs like this: (§4)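 Intrinsic and predicted hepatic clearance derived from liver microsome incubations.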
On the technique in general: Microsomes from liver hold many membrane-bound enzymes, among them those of drug oxidation.

Series [6] can be described thus: Clearance in rat administered as iv cassette dose. The format is ADME, organism-based. As to conditions: in vivo. In short, it runs like this: (§5)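 IV cassette in male Sprague-Dawley rats (~300 g, n = 1 per experiment), cannulated in carotid artery and jugular vein and acclimated about one week. Plasma clearance, Vss, t1/2 and MRT were derived.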
The nature of series [7]: Half life in rat administered as iv cassette dose. The format is ADME, organism-based. As to conditions: in vivo. Put shortly:
as §5

The target in series [8] is T1, Metabotropic glutamate receptor 4. Briefly: Positive allosteric modulation of human mGlu4 receptor expressed in CHO cells co-expressing Gqi5 assessed as increase in glutamate-induced calcium mobilization preincubated for 142 secs followed by EC20 glutamate addition and subsequent EC80 glutamate addition after 147 secs by Fluo-4-AM dye based fluorescence assay. The format is functional, cell-based. In short, it runs like this:
as §3
A general note: Calcium assays in cells follow changes in intracellular calcium, usually with a dye or a luminescent sensor.

The nature of series [9]: Plasma concentration in rat administered as iv cassette dose. As to conditions: in vivo. The format is ADME, organism-based. Put shortly:
as §2

Series [10] is described as follows: Drug uptake in rat brain administered as iv cassette dose. The format is ADME, organism-based. As to conditions: in vivo. In short, it runs like this:
as §2

A short description of series [11]: Fraction unbound in human plasma after 4 hrs by equilibrium dialysis method. In kind it is ADME, cell-free. A general note: Equilibrium dialysis compares concentrations on both sides of a semipermeable membrane.
The target in series [12] is Metabotropic glutamate receptor 4 (Rattus norvegicus, UniProt P31423). Briefly: Positive allosteric modulation of rat mGlu4 receptor expressed in HEK cells co-expressing GIRK1/2 assessed as increase in glutamate-induced thallium flux preincubated for 140 secs followed by glutamate addition and measured after 2.5 mins by FluoZin-2-AM dye based fluorescence assay. The format is cell-based. In short, it runs like this: (§6)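 HEK cells co-expressing rat mGlu4 and GIRK1/2 were loaded for 1 h at room temperature with FluoZin-2 AM (330 nM final) in HBSS/20 mM HEPES pH 7.4. Compound was incubated 140 s, then thallium buffer with or without agonist was added. Reading continued for 2.5 min at room temperature. Potency was fitted by four-parameter logistic.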
Sequence of Metabotropic glutamate receptor 4 (Rattus norvegicus, UniProt P31423) (P31423 whole entry): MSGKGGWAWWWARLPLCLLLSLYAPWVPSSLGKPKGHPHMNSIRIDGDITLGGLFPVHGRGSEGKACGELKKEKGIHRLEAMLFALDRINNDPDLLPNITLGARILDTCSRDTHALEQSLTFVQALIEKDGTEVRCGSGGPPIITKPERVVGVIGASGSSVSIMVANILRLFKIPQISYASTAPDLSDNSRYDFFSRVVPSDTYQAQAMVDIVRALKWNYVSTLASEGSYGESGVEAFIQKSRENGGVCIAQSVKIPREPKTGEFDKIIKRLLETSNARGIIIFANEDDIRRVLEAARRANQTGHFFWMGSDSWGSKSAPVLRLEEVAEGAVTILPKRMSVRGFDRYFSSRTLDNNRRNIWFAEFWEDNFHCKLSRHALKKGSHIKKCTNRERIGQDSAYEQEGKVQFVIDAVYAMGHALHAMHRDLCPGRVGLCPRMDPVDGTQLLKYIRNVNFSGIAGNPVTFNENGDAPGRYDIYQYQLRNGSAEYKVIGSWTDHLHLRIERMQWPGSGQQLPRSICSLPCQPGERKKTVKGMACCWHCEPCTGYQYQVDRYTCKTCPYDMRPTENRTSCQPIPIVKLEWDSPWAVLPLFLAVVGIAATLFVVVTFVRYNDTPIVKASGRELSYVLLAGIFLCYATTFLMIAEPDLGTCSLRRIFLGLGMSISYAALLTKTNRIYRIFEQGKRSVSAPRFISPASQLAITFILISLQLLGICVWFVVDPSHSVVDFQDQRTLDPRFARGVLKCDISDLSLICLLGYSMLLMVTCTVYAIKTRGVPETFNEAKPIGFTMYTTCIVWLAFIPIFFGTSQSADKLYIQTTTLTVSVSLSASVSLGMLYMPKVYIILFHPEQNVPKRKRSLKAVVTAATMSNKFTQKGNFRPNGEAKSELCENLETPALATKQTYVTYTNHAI

Series [13] deals with T2, Adenosine receptor A3 (Homo sapiens) (UniProt P0DMS8).
T2 sequence (whole entry): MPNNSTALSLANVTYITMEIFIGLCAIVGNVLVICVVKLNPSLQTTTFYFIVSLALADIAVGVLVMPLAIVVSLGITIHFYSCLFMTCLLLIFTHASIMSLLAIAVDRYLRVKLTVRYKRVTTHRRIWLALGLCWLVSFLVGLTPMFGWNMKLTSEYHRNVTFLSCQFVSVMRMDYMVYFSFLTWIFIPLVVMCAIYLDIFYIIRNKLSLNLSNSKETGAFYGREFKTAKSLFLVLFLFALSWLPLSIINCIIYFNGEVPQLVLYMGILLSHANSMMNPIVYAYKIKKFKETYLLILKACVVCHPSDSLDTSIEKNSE
Nature of the series: Displacement of [125I]AB-MECA from recombinant human A3 receptor at 10 uM after 120 mins by scintillation counting method relative to control.

The next series addresses T3, Cytochrome P450 1A2 (Homo sapiens, UniProt P05177).
T3 sequence (P05177 whole entry): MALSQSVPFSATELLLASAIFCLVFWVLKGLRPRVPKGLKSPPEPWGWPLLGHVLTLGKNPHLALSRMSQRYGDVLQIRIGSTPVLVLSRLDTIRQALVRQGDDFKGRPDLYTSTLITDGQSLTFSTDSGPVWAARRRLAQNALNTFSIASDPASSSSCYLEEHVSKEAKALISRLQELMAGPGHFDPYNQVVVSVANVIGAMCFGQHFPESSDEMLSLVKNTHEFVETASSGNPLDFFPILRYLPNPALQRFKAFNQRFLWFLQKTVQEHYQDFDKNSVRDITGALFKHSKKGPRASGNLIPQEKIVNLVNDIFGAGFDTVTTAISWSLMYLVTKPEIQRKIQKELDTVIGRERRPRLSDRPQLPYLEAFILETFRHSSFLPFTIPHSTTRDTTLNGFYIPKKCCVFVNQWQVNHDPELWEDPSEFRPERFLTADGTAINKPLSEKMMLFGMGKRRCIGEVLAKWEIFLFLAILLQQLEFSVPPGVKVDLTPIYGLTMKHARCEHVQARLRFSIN
Briefly: Inhibition of CYP1A2 in human liver microsomes using phenacetin as substrate preincubated for 15 mins followed by substrate addition and measured after 8 mins by LC-MS/MS analysis. The format is ADME. In short, it runs like this: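 IC50 for CYP1A2 inhibition determined in human liver microsomes using specific probe substrate-metabolite pairs.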

The nature of series [14]: Intrinsic clearance in human liver microsomes at 1 uM preincubated for 5 mins followed by NADPH addition measured up to 45 mins by LC-MS/MS analysis. The format is ADME, Microsome. The following applies: read-out: CLH. In short, it runs like this:
as §4

Series [15] in a line: Fraction unbound in rat plasma after 4 hrs by equilibrium dialysis method. The format is ADME, cell-free.
Series [16] is described as follows: Plasma concentration in Sprague-Dawley rat model of haloperidol-induced catalepsy at 10 mg/kg, po. In kind it is ADME, organism-based. As to conditions: in vivo. In short, it runs like this: as §1
The target of series [17] is Metabotropic glutamate receptor 4 (Rattus norvegicus) (UniProt P31423). Nature of the series: Positive allosteric modulation of rat mGlu4 receptor expressed in HEK cells co-expressing GIRK1/2 assessed as increase in glutamate-induced thallium flux preincubated for 140 secs followed by glutamate addition and measured after 2.5 mins by FluoZin-2-AM dye based fluorescence assay relative to control. The format is cell-based. In short, it runs like this:
as §6

Activity calls are given as the source filed them. The rule behind the calls is not given here.

Sequence of Metabotropic glutamate receptor 4 (Rattus norvegicus) (P31423 whole entry): as the sequence (P31423 whole entry) above

In general, Kp refers to tissue or fluid exposure divided by exposure in the circulation. For orientation: clearance means the volume of plasma or blood freed of the substance per unit of time. As a reminder, the half-life is how long it takes for the measured level to halve. As usually defined, the EC50 is the concentration needed to bring the measured effect to its halfway point. A word on the fraction unbound: it is free concentration divided by total concentration. A higher fraction unbound goes with weak binding. For orientation: inhibition means how much of the control response was suppressed. The IC50 is the concentration at which inhibition is half-maximal. A low value points to greater potency in that assay. Consider `O=C(NC1CC(F)(F)C1)c1nsc2cc(Nc3n[nH]c4cccnc34)ccc12`, for which the concentration in series [1] stood at 252 nM; in series [3], 46 nM; in [16] it was 1120 nM. Further, the Kp in [2] was determined as 0.4. Further, the outcome with Rattus norvegicus was Active. Besides, the %max in series [4] came to 50.5%; in series [17], 76.8%. Also, the CLint scaled at 1 µM in [5] came to 34.2 mL/min/kg; in series [14], 19 mL/min/kg. The clearance in series [6] amounted to 3.1 mL/min/kg. In series [7], this molecule showed a half-life of 7.42 h. In addition, the EC50 in series [8] was 50.1 nM; in series [12], 82.7 nM. The same molecule had a Cp in series [9] of 284 ng/mL. In series [10], this molecule had a Drug uptake of 107 ng/g. The fraction unbound at 4 h in series [11] was 0.024; in [15], 0.005. Moreover, the inhibition in [13] was found to be 76%. In addition, the IC50 against Cytochrome P450 1A2 was greater than 30000 nM.
Turning to `CC(C)(C)Cc1noc2cc(Nc3n[nH]c4nccnc34)ccc12`, the concentration is 958 nM in [1], 627 nM in series [3] and 450 nM in series [16]. Also, the Kp in series [2] amounted to 4.7. In addition, in the series on Rattus norvegicus, the result was Active. Besides, the %max in series [4] is 83.5%; in series [17], 98.7%. Moreover, the CLint scaled at 1 µM in series [5] is 62.5 mL/min/kg; in [14], 7.2 mL/min/kg. Further, the clearance in [6] is 37.8 mL/min/kg. In series [7], this molecule returned a half-life of 1.46 h. Besides, the EC50 amounted to 860 nM in series [8] and 501 nM in series [12]. For the same molecule, the Cp in series [9] was 60.5 ng/mL. The same molecule had a Drug uptake in [10] of 285 ng/g. Also, the fraction unbound at 4 h in [11] and in series [15] was 0.023 in each case. This molecule also yielded an IC50 against Cytochrome P450 1A2 of 3200 nM.

(Values after ChEMBL document CHEMBL4308847, “Discovery, Structure-Activity Relationship, and Biological Characterization of a Novel Series of 6-((1 H-Pyrazolo[4,3- b]pyridin-3-yl)amino)-benzo[ d]isothiazole-3-carboxamides as Positive Allosteric Modulators of the Metabotropic Glutamate Receptor 4 (mGlu4)” (J Med Chem, 2018).)
